Data on six compounds can be found in ChEMBL document CHEMBL1122444, “Sulfonyliminoimidazolidines. A new class of oral hypoglycemic agents. 2. Mode of action and X-ray structure of 1-[[p-[2-(crotonylamino)ethyl]phenyl]sulfonyl]-3-cyclohexyl-2-iminoimidazolidine” (J Med Chem, 1983).

Test [1] is filed under the species Oryctolagus cuniculus. Kind of test: In vitro insulin release was stimulated by the compound at a concentration of 0.9 mmol/L in rabbit pancreas. In kind it is functional. In a few lines:
(§1)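 Eight rabbit pancreas pieces, pooled from four rabbits per experiment, were incubated in bicarbonate-buffered medium containing 0.6 g/L glucose. Insulin per flask with compound was divided by basal release, taken as the mean of two preceding 20-min periods without compound. Results are mean ± SEM over n experiments.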

The test system of test [2] is Rattus norvegicus. Nature of the test: Blood glucose determined in normal rats at a hypoglycemic dose of 0.17 mmol/kg.
The species named for test [3] is Oryctolagus cuniculus. Nature of the test: In vitro insulin release was stimulated by the compound at a concentration of 0.003 mmol/L in rabbit pancreas. In kind it is functional. In a few lines: as §1
The species named for test [4] is Oryctolagus cuniculus. Nature of the test: In vitro insulin release was stimulated by the compound at a concentration of 0.1 mmol/L in rabbit pancreas. In kind it is functional. The procedure, abridged:
as §1

For test [5], the species on record is Oryctolagus cuniculus. Kind of test: In vitro insulin release was stimulated by the compound at a concentration of 0.01 mmol/L in rabbit pancreas. In kind it is functional. The procedure, abridged: as §1
Test [6] concerns Rattus norvegicus. Nature of the test: In vivo increase of plasma insulin in normal rats at a hypoglycemic dose of 0.17 mmol/kg. In kind it is functional, organism-based.
The species entered for test [7] is Rattus norvegicus. Kind of test: In vitro inhibition of glucose oxidation by the compound in isolated rat fat cells. In kind it is functional, cell-based. The procedure, abridged: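 Epididymal fat cells from five young rats (140–160 g) were isolated by collagenase digestion. They were incubated with D-[1-14C]glucose (40 nCi/flask, 0.1 g glucose/L) across a range of compound concentrations. IC50 was read graphically from % inhibition vs log concentration, reported as mean ± SEM over n experiments.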

Test [8] has as its system Rattus norvegicus. Nature of the test: […] in normal rats at a hypoglycemic dose of 0.18 mmol/kg. In kind it is functional.
For test [9], the species on record is Oryctolagus cuniculus. Kind of test: In vitro insulin release was stimulated by the compound at a concentration of 0.3 mmol/L in rabbit pancreas. The test is classed as functional. In a few lines:
as §1

In test [10] the test system is Rattus norvegicus. Kind of test: In vivo increase of plasma insulin in normal rats at a hypoglycemic dose of 0.18 mmol/kg. In kind it is functional, organism-based.
The species named for test [11] is Oryctolagus cuniculus. Nature of the test: In vitro insulin release was stimulated by the compound at a concentration of 0.03 mmol/L in rabbit pancreas. In kind it is functional. In a few lines: as §1
The subject of test [12] is Rattus norvegicus. Kind of test: In vivo increase of plasma insulin in normal rats at a hypoglycemic dose of 2.0 mmol/kg. The test is classed as functional, organism-based.
In test [13] the test system is Rattus norvegicus. Nature of the test: […] in normal rats at a hypoglycemic dose of 2.0 mmol/kg. In kind it is functional.
The test system of test [14] is Rattus norvegicus. Nature of the test: Percent change in blood glucose in normal rats at a hypoglycemic dose of 2.0 mmol/kg. against control. In kind it is functional. In a few lines: (§2)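 Female rats (175–195 g) were fasted 6–9 h and given compound orally as a suspension in 0.5% (w/v) methylcellulose (5 mL/kg). Blood glucose was measured enzymatically 45 min after dosing. Values are mean ± SEM, expressed as percent change against the control group.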

Test [15] has as its system Rattus norvegicus. Kind of test: Percent change in plasma insulin in normal rats at a hypoglycemic dose of 0.60 mmol/kg against control. The test is classed as functional.
The test system of test [16] is Rattus norvegicus. Nature of the test: […] in normal rats at a hypoglycemic dose of 0.60 mmol/kg. The test is classed as functional.
In test [17] the test system is Rattus norvegicus. Kind of test: Percent change in blood glucose in normal rats at a hypoglycemic dose of 0.60 mmol/kg against control. The test is classed as functional. The procedure, abridged: as §2
In test [18] the test system is Rattus norvegicus. Kind of test: In vivo increase of plasma insulin in normal rats at a hypoglycemic dose of 0.60 mmol/kg. The test is classed as functional, organism-based.
Test [19] relates to Rattus norvegicus. Nature of the test: Percent change in blood glucose in normal rats at a hypoglycemic dose of 0.008 mmol/kg. against control. Particulars: in the assay text read “plasma insulin” for “blood glucose”. In kind it is functional.
For test [20], the system named is Rattus norvegicus. Kind of test: […] in normal rats at a hypoglycemic dose of 0.072 mmol/kg. In kind it is functional.
For test [21], the system named is Rattus norvegicus. Kind of test: […] in normal rats at a hypoglycemic dose of 0.024 mmol/kg. In kind it is functional.
In test [22] the test system is Rattus norvegicus. Nature of the test: Percent change in blood glucose in normal rats at a hypoglycemic dose of 0.072 mmol/kg against control. The test is classed as functional. In a few lines:
as §2

For test [23], the species on record is Oryctolagus cuniculus. Nature of the test: In vitro insulin release was stimulated by the compound at a concentration of 0.1 mmol/L. The test is classed as functional. In a few lines: as §1
In test [24] the test system is Rattus norvegicus. Kind of test: […] in normal rats at a hypoglycemic dose of 0.008 mmol/kg. The test is classed as functional.
Test [25] has as its system Rattus norvegicus. Kind of test: In vivo increase of plasma insulin in normal rats at a hypoglycemic dose of 0.008 mmol/kg. The test is classed as functional, organism-based.
Test [26] deals with Rattus norvegicus. Nature of the test: In vivo increase of plasma insulin in normal rats at a hypoglycemic dose of […]. The test is classed as functional, organism-based.
Test [27] deals with Rattus norvegicus. Nature of the test: Percent change in blood glucose in normal rats at a hypoglycemic dose of 0.008 mmol/kg against control. The test is classed as functional. The procedure, abridged:
as §2

Test [28] relates to Rattus norvegicus. Nature of the test: Percent change in blood glucose in normal rats at a hypoglycemic dose of 0.024 mmol/kg against control. The test is classed as functional. In a few lines: as §2
Test [29] deals with Rattus norvegicus. Nature of the test: In vivo increase of plasma insulin in normal rats at a hypoglycemic dose of […]. In kind it is functional, organism-based.
The subject of test [30] is Rattus norvegicus. Kind of test: Percent change in plasma insulin in normal rats at a hypoglycemic dose of 0.0084 mmol/kg against control.
The species entered for test [31] is Rattus norvegicus. Nature of the test: Percent change in blood glucose against control. The test is classed as functional. The procedure, abridged: as §2
In test [32] the test system is Rattus norvegicus. Kind of test: […] in normal rats at a hypoglycemic dose of 0.028 mmol/kg. In kind it is functional.
Test [33] concerns Rattus norvegicus. Nature of the test: […] in normal rats at a hypoglycemic dose of 0.0084 mmol/kg. The test is classed as functional.
Test [34] has as its system Rattus norvegicus. Nature of the test: In vivo increase of plasma insulin in normal rats at a hypoglycemic dose of 0.028 […]. The test is classed as functional, organism-based.
In test [35] the test system is Rattus norvegicus. Nature of the test: In vivo increase of plasma insulin in normal rats at a hypoglycemic dose of 0.0084 […]. In kind it is functional, organism-based.
The species named for test [36] is Rattus norvegicus. Kind of test: Percent change in plasma insulin against control. The test is classed as functional.

Where “and” joins values, the source holds several entries; their conditions need not be identical. Equal entries are not always repeated. Where only a bound is given, the exact number is not on record here.

Broadly, the IC50 is the concentration that gives 50% inhibition. For `CCCCNC(=O)NS(=O)(=O)c1ccc(C)cc1` [TOLBUTAMIDE], the Insulin release in the test filed under Oryctolagus cuniculus [1] is listed as 4.23; in the test listed under Oryctolagus cuniculus [3], 0.95; in the test filed under Oryctolagus cuniculus [4], 4.33; in the test listed under Oryctolagus cuniculus [5] it was 1.81. The compound also showed a Blood glucose in the test on Rattus norvegicus [2] of 3.86 mmol/L. Moreover, the Plasma insulin with Rattus norvegicus [6] was found to be 278 pM l-1. For the same compound, the IC50 in the test filed under Rattus norvegicus [7] is more than 500 µM.
Regarding `COc1cccc(C(=O)NCCc2ccc(S(=O)(=O)N3CCN(C4CCCCC4)C3=N)cc2)c1`, the Blood glucose in the test with Rattus norvegicus [8] turned out to be 3.08 mM. Moreover, the Insulin release was 3.66 in the test listed under Oryctolagus cuniculus [9]; 2.24 in the test filed under Oryctolagus cuniculus [11]; 0.98 in the test listed under Oryctolagus cuniculus [3]; 3.13 in the test filed under Oryctolagus cuniculus [4]; 2.08 in the test filed under Oryctolagus cuniculus [5]. The same compound displayed a Plasma insulin in the test with Rattus norvegicus [10] of 285 pM l-1. The compound also showed an IC50 in the test listed under Rattus norvegicus [7] of 20 µM.
In the test on Rattus norvegicus [12], `N=C(N)NC(=N)NCCc1ccccc1` [PHENFORMIN] gave a Plasma insulin of 86.1 pM l-1. Also, the Blood glucose in the test with Rattus norvegicus [13] worked out at 5.52 mM. The IC50 in the test listed under Rattus norvegicus [7] came to 180 µM. Further, the Change in the test on Rattus norvegicus [14] was -10% and -6%.
For the compound `N=C1N(C2CCCCC2)CCN1S(=O)(=O)c1ccc(N)cc1`, the Insulin release in the test listed under Oryctolagus cuniculus [1] is given as 3.21; in the test filed under Oryctolagus cuniculus [11] it was 1.74; in the test filed under Oryctolagus cuniculus [3], 1.01; in the test filed under Oryctolagus cuniculus [4], 3.21; in the test filed under Oryctolagus cuniculus [5] it was 1.22. Besides, the Change in the test with Rattus norvegicus [15] is given as 42%; with Rattus norvegicus [17] it was -21%. Besides, the Blood glucose in the test with Rattus norvegicus [16] is 4.66 mM. Besides, in the test listed under Rattus norvegicus [7], the IC50 is 180 µM. The Plasma insulin in the test on Rattus norvegicus [18] stood at 136 pM l-1.
`CCCC(=O)NCCc1ccc(S(=O)(=O)N2CCN(C3CCCCC3)C2=N)cc1`: the Change with Rattus norvegicus [19] was 12%; with Rattus norvegicus [22], -38%; with Rattus norvegicus [27], -17%; in the test on Rattus norvegicus [28], -38%. Besides, the figures for the Blood glucose in the test with Rattus norvegicus [20], in the test with Rattus norvegicus [21] and in the test on Rattus norvegicus [24] were 3.63 mM, 3.62 mM and 4.86 mM, respectively. In addition, the Insulin release in the test filed under Oryctolagus cuniculus [9] is given as 3.06; in the test listed under Oryctolagus cuniculus [23], 2.51; in the test listed under Oryctolagus cuniculus [11], 2.18; in the test listed under Oryctolagus cuniculus [3], 1.02; in the test listed under Oryctolagus cuniculus [5] it was 1.84. In addition, the Plasma insulin in the test on Rattus norvegicus [25] is 108 pM l-1; with Rattus norvegicus [26] it was 310 pM l-1; in the test with Rattus norvegicus [29], 396 pM l-1. In the test filed under Rattus norvegicus [7], the IC50 is 71 µM.
Consider `C/C=C/C(=O)NCCc1ccc(S(=O)(=O)N2CCN(C3CCCCC3)C2=N)cc1`, for which the Change in the test with Rattus norvegicus [30] is 71%; in the test listed under Rattus norvegicus [31] it was -31% and -42%; in the test listed under Rattus norvegicus [36] it was 397%. The Blood glucose with Rattus norvegicus [32] worked out at 3.42 mM; in the test with Rattus norvegicus [33], 4.04 mM. The Insulin release in the test filed under Oryctolagus cuniculus [9] worked out at 1.82; in the test filed under Oryctolagus cuniculus [3] it was 1.88; in the test listed under Oryctolagus cuniculus [5] it was 2.73. Besides, the IC50 in the test filed under Rattus norvegicus [7] was 180 µM. Also, the results for the Plasma insulin in the test on Rattus norvegicus [34] and in the test on Rattus norvegicus [35] were 476 pM l-1 and 163 pM l-1, respectively.
